Source: BindingDB's records for doi:10.1021/jm060539t (Biogen Idec, 2006)

What was measured:
Adenosine receptor A1 [1] = biological target: T1, Adenosine receptor A1 (Rattus norvegicus, UniProt P25099); test: Displacement of [3H]DPCPX from adenosine A1 receptor in rat cerebral cortex
T1 sequence (P25099 whole entry): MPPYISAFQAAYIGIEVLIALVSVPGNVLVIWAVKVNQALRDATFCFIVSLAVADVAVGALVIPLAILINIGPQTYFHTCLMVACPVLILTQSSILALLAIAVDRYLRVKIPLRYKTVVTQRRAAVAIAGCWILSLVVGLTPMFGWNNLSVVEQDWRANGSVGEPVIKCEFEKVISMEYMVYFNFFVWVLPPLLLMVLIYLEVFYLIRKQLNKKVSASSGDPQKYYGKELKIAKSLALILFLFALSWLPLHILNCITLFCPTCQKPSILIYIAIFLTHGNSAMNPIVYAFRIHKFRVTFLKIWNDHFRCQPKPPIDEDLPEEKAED
In short: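 Rat brain membranes (cerebral cortex for A1, striatum for A2A) homogenized in 10 mM EDTA/10 mM Na-HEPES pH 7.4 with protease inhibitors, washed, stored at -80 °C. 40-70 µg protein incubated in triplicate with radioligand plus seven competitor concentrations in HEPES/EDTA buffer with 2 units/mL adenosine deaminase, 2.5 h, 21 °C. A1: [3H]DPCPX 2 nM, nonspecific with 10 µM NECA; A2A: [3H]ZM241385 0.5-1.2 nM, nonspecific with 10 µM XAC. GF/C filtration; single-site fit, Cheng-Prusoff Ki.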

Adenosine receptor A1 [2] = biological target: T2, Adenosine receptor A1 (Homo sapiens, UniProt P30542); test: Displacement of [125I]ABA from human adenosine A1 receptor
T2 sequence (P30542 whole entry): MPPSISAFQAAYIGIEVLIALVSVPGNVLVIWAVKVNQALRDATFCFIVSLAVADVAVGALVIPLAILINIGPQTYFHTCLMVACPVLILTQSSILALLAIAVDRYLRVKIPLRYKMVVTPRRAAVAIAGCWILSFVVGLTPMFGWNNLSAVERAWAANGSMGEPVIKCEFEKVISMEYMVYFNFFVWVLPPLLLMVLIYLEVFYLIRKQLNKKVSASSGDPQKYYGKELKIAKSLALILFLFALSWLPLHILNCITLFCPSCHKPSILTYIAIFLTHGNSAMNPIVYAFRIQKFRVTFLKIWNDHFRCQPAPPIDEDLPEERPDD

Adenosine receptor A3 = biological target: T3, Adenosine receptor A3 (Homo sapiens, UniProt P0DMS8); test: Displacement of [125I]ABA from human adenosine A3 receptor
T3 sequence (P0DMS8 whole entry): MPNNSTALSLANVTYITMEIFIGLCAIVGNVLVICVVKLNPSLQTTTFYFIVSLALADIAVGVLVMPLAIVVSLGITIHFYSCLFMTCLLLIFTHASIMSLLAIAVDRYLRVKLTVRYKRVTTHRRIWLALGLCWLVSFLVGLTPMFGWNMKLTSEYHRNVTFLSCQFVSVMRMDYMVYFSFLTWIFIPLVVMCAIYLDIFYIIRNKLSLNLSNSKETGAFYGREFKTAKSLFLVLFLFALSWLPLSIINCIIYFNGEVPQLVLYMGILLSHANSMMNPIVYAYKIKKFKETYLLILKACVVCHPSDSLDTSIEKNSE

Q: Which Ki (Adenosine receptor A1 [1]) does the source give for `CCCn1c2nc(C34CCC(O)(CC3)CC4)nc-2c2n(c1=O)CC[C@@H](C)N2` [(R)-2-(4-hydroxybicyclo[2.2.2]octan-1-yl)-9-methyl-4-propyl-8,9-dihydropyrimido[1,2-g]purin-5(1H,4H,7H)-one] here?
A: > 250 nM

Q: Which Ki (Adenosine receptor A1 [2]) does the source give for `CCCn1c2nc(C34CCC(O)(CC3)CC4)nc-2c2n(c1=O)C[C@@H](C(C)C)N2` [(R)-2-(4-hydroxybicyclo[2.2.2]octan-1-yl)-8-isopropyl-4-propyl-7,8-dihydro-1H-imidazo[1,2-g]purin-5(4H)-one] here?
A: 35 nM

Q: What about the Ki (Adenosine receptor A3) of the same compound?
A: > 10000 nM

Q: Which Ki (Adenosine receptor A3) does the source give for `CCCn1c2nc(C34CCC(O)(CC3)CC4)nc-2c2n(c1=O)C[C@@H](CC)N2` [(R)-8-ethyl-2-(4-hydroxybicyclo[2.2.2]octan-1-yl)-4-propyl-7,8-dihydro-1H-imidazo[1,2-g]purin-5(4H)-one] here?
A: > 10000 nM

Q: `CCCn1c2nc(C34CCC(O)(CC3)CC4)nc-2c2n(c1=O)C[C@H](CC)N2` [(S)-8-ethyl-2-(4-hydroxybicyclo[2.2.2]octan-1-yl)-4-propyl-7,8-dihydro-1H-imidazo[1,2-g]purin-5(4H)-one] was tested. Which Ki (Adenosine receptor A1 [1]) did it give?
A: > 100 nM

Q: With `CCCn1c2nc(C34CCC(O)(CC3)CC4)nc-2c2n(c1=O)CC[C@@H](CC)N2` [(R)-9-ethyl-2-(4-hydroxybicyclo[2.2.2]octan-1-yl)-4-propyl-8,9-dihydropyrimido[1,2-g]purin-5(1H,4H,7H)-one] as the compound, how does the Ki (Adenosine receptor A1 [1]) read?
A: > 250 nM

Q: For `CCCn1c2nc(C34CCC(CCC(=O)O)(CC3)CC4)nc-2c2n(c1=O)C[C@@H](C(C)C)N2` [(R)-3-(4-(8-isopropyl-5-oxo-4-propyl-4,5,7,8-tetrahydro-1H-imidazo[1,2-g]purin-2-yl)bicyclo[2.2.2]octan-1-yl)propanoic acid], which Ki (Adenosine receptor A3) is on record?
A: > 10000 nM
